# Runt-CBFb FRET = inhibitors of RUNX1 Runt–CBFb binding, primary screen, biochemical, FRET, Cerulean-Runt, Venus-CBFb, uHTS; inhibition, % at 20 µM; AID 1496, 2009; Runt-related transcription factor 1 (Homo sapiens) + Core-binding factor subunit beta …; 220,000 compounds, 0.46% hits; Cerulean-Runt/Venus-CBFb FRET ratio 530/480, 1 h;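 active = inhibition over about 50% at 20 µM in the single-dose screen, limit read from the data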;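 also: 0% = DMSO wells and 100% = excess unlabeled CBFb competitor control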
#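 Assay system: Cerulean-Runt domain / Medium: Tris 50 mM pH 7.5, KCl, K2SO4, 0.01% BSA / Timing: protein complex preformed 1 h, compound exposure 1 h, room temperature, dark / Measured by: FRET, excitation 422 nm, emission at 530 and 480 nm / Evaluation: loss of energy transfer signal / Control set: 5 µM unlabeled CBFb as full-inhibition high control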
# Runt-SMMHC FRET = inhibitors of RUNX1 Runt–CBFb-SMMHC binding, primary screen, biochemical, FRET, Cerulean-Runt, Venus-CBFb-SMMHC, uHTS | inhibition, % at 20 µM | 220,000 compounds, 0.74% hits | AID 1434, 2008 | Runt-related transcription factor 1 (Homo sapiens) + Core-binding factor subunit beta … | Cerulean-Runt/Venus-CBFb-SMMHC FRET ratio 530/480, 1 h;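 active = mean inhibition across duplicate retests at 20 µM reaching about 50%, limit read from the data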;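 also: 0% = DMSO wells and 100% = wells with excess untagged CBFb-SMMHC; inhibitors lower the FRET ratio by blocking Runt binding to CBFb-SMMHC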
# RanGTP-Impb inh = inhibitors of RanGTP-importin-beta interaction, primary screen, biochemical, FRET, CFP-Ran, YFP-importin-beta, homogeneous. Ran GTPase (GTP-bound) - importin-beta complex. cell-free CFP-Ran/YFP-importin-beta FRET ratio. inhibition, % (no concentration beside the values). 300,000 compounds, 1.1% hits. AID 2216, 2009;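 active = more than half of the replicate wells show a fall in the fluorescence ratio signal beyond about 16%, limit read from the data, passing the limit was not always enough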;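 also: 0% = DMSO wells and 100% = Ran loaded with GDP instead of GTP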
# Hck-Nef inh = inhibitors of Nef-activated human Hck kinase, primary screen, biochemical, Z-Lyte FRET, 384-well, Hck-YEEI; Recombinant Hck-YEEI plus Nef, Z-Lyte FRET kinase assay; Tyrosine-protein kinase HCK (Homo sapiens), P08631; 220,000 compounds, 0.68% hits; AID 463187, 2010; inhibition, % at 20 µM;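 active = Hck-Nef kinase inhibition above about 50%, limit read from the data; inactive = inhibition below that limit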;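 also: 0% = DMSO with Hck plus Nef and 100% = Hck alone without Nef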
# 14-3-3 Bad inh = inhibitors of 14-3-3 zeta/Bad binding, primary screen, biochemical, TR-FRET, bovine 14-3-3 zeta. 14-3-3 protein zeta/delta (Bos taurus), P63103. TR-FRET 14-3-3zeta/Dy647-pBad peptide displacement, 1 h. 220,000 compounds, 0.71% hits. inhibition, % at 21.7 µM;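 active = inhibition above about 70%, limit read from the data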;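 also: 0% = full 14-3-3 plus peptide FRET controls and 100% = background without 14-3-3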
# Tb hexokinase = Trypanosoma brucei hexokinase 1 inhibitors, primary screen, biochemical, G6PDH-coupled NADH absorbance, MLSCN library | hexokinase 1 [Trypanosoma brucei] | recombinant TbHK1, G6PDH-coupled NADH A340 | inhibition, % at 10 µM | 220,000 compounds, 0.11% hits | AID 1430, 2008;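 active = inhibition of 50% or more in the single-dose primary screen; inactive = inhibition below 50%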
# Active calls of the source: *; ? = inconclusive; / = no result given; + = active, no number; [ ] = remark or other dose. Only some compounds are listed: those with a hit (about 2.2% of all), similar ones and a draw of the others.
SMILES,Runt-CBFb FRET,Runt-SMMHC FRET,RanGTP-Impb inh,Hck-Nef inh,14-3-3 Bad inh,Tb hexokinase
Cn1c(C(=O)O)cc2c(=O)n3ccccc3nc21,43,78*,8,25,16,-32
CCCCn1c(NC(=O)c2ccccc2Cl)c(C#N)c2nc3ccccc3nc21,84*,60*,-5,4,54,21
O=C(CSc1cccc[n+]1[O-])Nc1cc2c(cc1Cl)C(=O)c1ccccc1C2=O,-4,4,-2,7,99*[fluorescence artefact?],0
CCCCn1c(NC(=O)CC)c(C#N)c2nc3ccccc3nc21,4,11,5,23,42,-6
COc1cc(CC(=O)OCC(=O)N2C(C)CCCC2C)cc(OC)c1OC (stereo not given),/,/,4,/,/,/
CC1(C)CC(=O)C2=C(C1)N(CCN1CCOCC1)C1=C(C(=O)CC(C)(C)C1)C2c1ccc(Cl)c([N+](=O)[O-])c1,2,14,3,-12,-9,-10
C/C(=N/NC(=O)c1ccc2c(c1)OCO2)c1ccc(NC(=O)C(F)(F)F)cc1,0,2,8,7,86*,-6
CC(Sc1nc2ccccc2c(=O)n1CC1CCCO1)C(=O)Nc1ccc(S(N)(=O)=O)cc1 (stereo not given),/,/,-2,/,/,/
N#Cc1ccc(Oc2cccc3cccnc23)c([N+](=O)[O-])c1,/,/,35*,/,/,/
O=C(NCCNC1CCN(Cc2ccccc2)CC1)c1cccs1,0,-1,1,7,71*,3
CCOC(=O)C1=C(CSc2nc(C)ccc2C#N)OC(N)=C(C#N)C1c1cccc(OC)c1OC (stereo not given),24,8,18*,0,4,-6
O=C(NCc1ccc(F)cc1)c1ccc2c(c1)S(=O)(=O)c1ccccc1C2=O,/,/,-6,/,/,/
O=S(=O)(c1ccc2c(c1)oc1ccccc12)N1CCOCC1,0,-1,1,-1,+[fluorescence artefact?],2
Nc1c(C(=O)Nc2ccccc2)c2nc3ccccc3nc2n1-c1ccc(O)cc1,-1,9,?,39,6,-29
CCOC(=O)CCCNC(=O)CSc1nc2ccc(OCC)cc2[nH]1,0,4,-2,17,-13,3
O=C(NCc1ccco1)C1CCN(C(=O)c2cc3sccc3n2Cc2ccc(F)cc2)CC1,-1,-2,0,1,1,-10
CC(C(=O)Nc1ccc2c(c1)OCCO2)N(C)Cc1c(F)cccc1Cl (stereo not given),0,-3,-3,4,97*,-2
COc1ccc2c(c1)OC1=C(C(=O)CCC1)C2C1=C(O)CCCC1=O (stereo not given),4,6,-9,1,73*,-10
COc1ccc(NC(=S)NC(=O)/C=C/c2ccco2)c(OC)c1,/,/,-3,/,/,/
O=C(C1=NN(c2ccccc2)C2C(=O)N(c3cccc(Cl)c3)C(=O)C12)c1ccccc1 (stereo not given),-251,30,/,-7,-42,0
COc1ccc(CNC(=O)C(C)N2C(=O)COc3ccc(C)cc32)c(OC)c1 (stereo not given),0,0,-1,20,0,-8
COc1ccc(C2CC(c3cccs3)=NN2c2nc(-c3ccccc3)cs2)cc1OC (stereo not given),11,-7,56*,3,32,-20
COc1ccc(C2=NS(=O)(=O)N(C)C(C(=O)N3CCCCC3C)=C2)cc1 (stereo not given),/,/,5,/,/,/
Cc1cccc(NC(=O)Cn2cnc3ccccc3c2=O)c1C,-2,0,0,0,92*,-1
CCc1nc(Nc2cccc(O)c2)c2oc3ccccc3c2n1,/,/,-5,/,/,/
COc1ccc(N2C3=C(C(=O)CC(C)(C)C3)C(c3cnn(C)c3)C3=C2CC(C)(C)CC3=O)cc1,107*,82*,57*,55*,-5,-15
COc1ccc(C(=O)NNC(=O)CSc2nnc(C)n2CC2CCCO2)cc1 (stereo not given),-1,-1,/,21,-15,0
O=C(O)CC1NC(=O)N(c2ccccc2)C1=O (stereo not given),-3,-6,45*,-10,-2,-1
